The source of these data is ChEMBL document CHEMBL3861962 (Eur J Med Chem, 2016).

Data set [1] in a line: Metabolic stability in human liver microsomes assessed as parent compound remaining at 5 uM in presence of NADPH after 30 mins by LC-MS/MS analysis. It is filed as ADME. As to conditions: read-out: Stability. Summed up: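 Pooled human liver microsomes in 100 mM potassium phosphate, pH 7.4, with test compound at 5 μM final. Reaction started with 1 mM NADPH (final) and run at 37 °C in a shaking water bath for 0, 15 and 30 min. Stopped with an equal volume of ice-cold acetonitrile containing 0.6 μM labetalol as internal standard. Protein was spun out and the supernatant analysed by LC-MS/MS. Blank had no compound.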
(Microsomes from liver hold many membrane-bound enzymes, among them those of drug oxidation.)

The target in data set [2] is Cytochrome P450 3A4 (Homo sapiens, UniProt P08684). The data set can be described thus: Drug metabolism assessed as human recombinant CYP3A4-mediated metabolite formation by measuring parent compound remaining at 5 uM in presence of NADPH after 30 mins by LC-MS/MS analysis. The data set is classed as ADME. As to conditions: recombinant enzyme, 0.5 h. Summed up:
(§1)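 Substrate at 5 μM final in 100 mM potassium phosphate, pH 7.4, incubated with human liver microsomes or baculovirus-expressed recombinant CYP3A4, 2D6 or 2C9. Reaction started with 1 mM NADPH and run 0, 15 and 30 min at 37 °C. Stopped with ice-cold acetonitrile containing labetalol internal standard, then centrifuged. Supernatant analysed by LC-MS/MS on a C18 column at 40 °C. Blank was enzyme without substrate.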

Data set [3] addresses Cytochrome P450 2C9 (Homo sapiens, UniProt P11712). The data set can be described thus: Drug metabolism assessed as human recombinant CYP2C9-mediated metabolite formation by measuring parent compound remaining at 5 uM in presence of NADPH after 30 mins by LC-MS/MS analysis. As to conditions: recombinant enzyme, 0.5 h. The data set is classed as ADME. Summed up: as §1
Data set [4] is described as follows: Retention time of the compound. It is filed as physicochemical.
In data set [5] the target is Cytochrome P450 2D6 (Homo sapiens, UniProt P10635). The data set can be described thus: Drug metabolism assessed as human recombinant CYP2D6-mediated metabolite formation by measuring parent compound remaining at 5 uM in presence of NADPH after 30 mins by LC-MS/MS analysis. As to conditions: recombinant enzyme, 0.5 h. It is filed as ADME. Summed up:
as §1

A short description of data set [6]: Cytotoxicity against CHOK1 cells assessed as decrease in cell viability after 24 hrs by MTT assay. The data set is classed as toxicity, cell-based, Cricetulus griseus. As to conditions: Chinese hamster, CHO-K1 cells. Summed up:
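CHO-k1 cells grown in phenol-red-free DMEM/F-12 with 10% FBS, seeded at 20,000 cells/well and allowed to attach overnight. Exposure was 24 h to 0.1–200 μM, with DMSO as vehicle control. MTT at 1 mg/mL for 3 h at 37 °C, formazan dissolved in DMSO, absorbance read at 570 nm. Data given as % OD of vehicle control; IC50 taken from dose–response curve fits.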
Background: Formazan colour is commonly taken as a measure of viable cells.

In data set [7] the target is T1, Endothelin-1 receptor (Homo sapiens) (UniProt P25101).
T1 sequence (whole entry): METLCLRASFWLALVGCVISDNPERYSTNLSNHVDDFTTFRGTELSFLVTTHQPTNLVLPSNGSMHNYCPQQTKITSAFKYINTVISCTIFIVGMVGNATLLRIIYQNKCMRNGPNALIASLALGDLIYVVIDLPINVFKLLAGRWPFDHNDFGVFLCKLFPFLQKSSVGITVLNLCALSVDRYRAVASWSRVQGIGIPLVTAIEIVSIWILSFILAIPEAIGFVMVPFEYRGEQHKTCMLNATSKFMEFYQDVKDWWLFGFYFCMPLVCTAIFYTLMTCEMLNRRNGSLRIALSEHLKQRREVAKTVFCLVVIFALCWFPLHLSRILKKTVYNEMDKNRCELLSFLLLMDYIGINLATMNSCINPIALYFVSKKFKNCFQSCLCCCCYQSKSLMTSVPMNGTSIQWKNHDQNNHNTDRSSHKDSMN
The data set can be described thus: Agonist activity at ETA receptor in human SKNMC cells assessed as induction of Ca2+ mobilization at 1 nM by fluorimetric method relative to control. The data set is classed as functional, cell-based. As to conditions: SK-N-MC. Summed up:
(§2)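 ETA functional assay run by Cerep in human neuroblastoma SK-N-MC cells at 22 °C with fluorimetric read-out. Test solutions were 1, 10, 100 and 1000 nM. Agonist response is given as % of the control response to 100 nM endothelin-1. For antagonist mode, inhibition is given as % of the control endothelin-1 agonist response, with BQ-123 as reference antagonist.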

Data set [8] has as its target T1, Endothelin-1 receptor (Homo sapiens). The data set can be described thus: Agonist activity at ETA receptor in human SKNMC cells assessed as induction of Ca2+ mobilization at 10 nM by fluorimetric method relative to control. As to conditions: SK-N-MC. The data set is classed as functional, cell-based. Summed up:
as §2
For orientation: Calcium assays in cells follow changes in intracellular calcium, usually with a dye or a luminescent sensor.

The target is the same in data set [9]. The data set can be described thus: Agonist activity at ETA receptor in human SKNMC cells assessed as induction of Ca2+ mobilization at 100 nM by fluorimetric method relative to control. It is filed as functional, cell-based. As to conditions: SK-N-MC. In short, it runs like this:
as §2

Data set [10] has as its target T2, Endothelin receptor type B (Homo sapiens) (UniProt P24530).
T2 sequence (whole entry): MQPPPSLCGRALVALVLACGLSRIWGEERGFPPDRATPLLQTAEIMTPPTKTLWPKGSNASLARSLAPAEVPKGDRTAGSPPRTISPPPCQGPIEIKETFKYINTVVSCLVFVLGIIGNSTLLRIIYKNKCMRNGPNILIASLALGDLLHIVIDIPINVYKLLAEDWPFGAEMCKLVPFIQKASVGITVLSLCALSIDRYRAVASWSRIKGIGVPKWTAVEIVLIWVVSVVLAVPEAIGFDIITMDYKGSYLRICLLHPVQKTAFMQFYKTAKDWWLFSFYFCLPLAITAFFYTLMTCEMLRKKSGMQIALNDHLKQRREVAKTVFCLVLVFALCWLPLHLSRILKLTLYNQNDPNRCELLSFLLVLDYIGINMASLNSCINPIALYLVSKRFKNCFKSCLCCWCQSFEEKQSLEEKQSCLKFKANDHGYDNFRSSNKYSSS
Description: Agonist activity at human recombinant ETB receptor expressed in CHOK1 cells assessed as induction of Ca2+ mobilization at 1 nM by fluorimetric method relative to control. The data set is classed as functional, cell-based. As to conditions: CHO-K1. Summed up:
(§3)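 ETB functional assay run by Cerep in human recombinant CHO-k1 cells at 22 °C with fluorimetric read-out. Test solutions were 1, 10, 100 and 1000 nM. Agonist response is given as % of the control response to 100 nM endothelin-1. For antagonist mode, inhibition is given as % of the control endothelin-1 agonist response, with BQ-788 as reference antagonist.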

Data set [11] has as its target T2, Endothelin receptor type B (Homo sapiens). Description: Agonist activity at human recombinant ETB receptor expressed in CHOK1 cells assessed as induction of Ca2+ mobilization at 10 nM by fluorimetric method relative to control. As to conditions: CHO-K1. The data set is classed as functional, cell-based. Summed up: as §3
The target in data set [12] is T1, Endothelin-1 receptor (Homo sapiens). Description: Antagonist activity at ETA receptor in human SKNMC cells assessed as inhibition of endothelin-1-mediated Ca2+ mobilization at 10 nM by fluorimetric method relative to control. It is filed as functional, cell-based. As to conditions: SK-N-MC. In short, it runs like this: as §2
In data set [13] the target is T2, Endothelin receptor type B (Homo sapiens). The data set can be described thus: Antagonist activity at human recombinant ETB expressed in CHOK1 cells assessed as inhibition of endothelin-1-mediated Ca2+ mobilization at 10 nM by fluorimetric method relative to control. It is filed as functional, cell-based. As to conditions: CHO-K1. In short, it runs like this:
as §3

Data set [14] shares this target. Description: Antagonist activity at human recombinant ETB expressed in CHOK1 cells assessed as inhibition of endothelin-1-mediated Ca2+ mobilization at 100 nM by fluorimetric method relative to control. The data set is classed as functional, cell-based. As to conditions: CHO-K1. Summed up:
as §3

For data set [15], the target named is T3, Endothelin-1 receptor (Homo sapiens, UniProt P25101).
T3 sequence (P25101 whole entry): T1 sequence (whole entry)
The data set can be described thus: Antagonist activity at ETA receptor in human SKNMC cells assessed as inhibition of endothelin-1-induced Ca2+ mobilization by fluorimetric method.

Chain of Cytochrome P450 2D6 (P10635 whole entry): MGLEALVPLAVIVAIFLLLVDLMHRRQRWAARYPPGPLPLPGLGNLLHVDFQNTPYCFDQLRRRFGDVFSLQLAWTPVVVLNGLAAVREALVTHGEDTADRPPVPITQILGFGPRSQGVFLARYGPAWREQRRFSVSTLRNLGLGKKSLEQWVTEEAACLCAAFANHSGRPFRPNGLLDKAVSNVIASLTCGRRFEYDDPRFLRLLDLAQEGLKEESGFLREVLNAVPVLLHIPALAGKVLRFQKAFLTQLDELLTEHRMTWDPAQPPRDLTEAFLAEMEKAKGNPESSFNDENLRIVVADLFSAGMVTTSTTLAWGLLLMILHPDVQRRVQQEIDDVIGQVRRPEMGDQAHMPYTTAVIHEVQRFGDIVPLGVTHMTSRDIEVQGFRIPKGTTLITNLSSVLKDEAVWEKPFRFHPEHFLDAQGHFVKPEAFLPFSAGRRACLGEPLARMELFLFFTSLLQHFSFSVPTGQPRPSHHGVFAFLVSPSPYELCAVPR
Chain of Cytochrome P450 2C9 (P11712 whole entry): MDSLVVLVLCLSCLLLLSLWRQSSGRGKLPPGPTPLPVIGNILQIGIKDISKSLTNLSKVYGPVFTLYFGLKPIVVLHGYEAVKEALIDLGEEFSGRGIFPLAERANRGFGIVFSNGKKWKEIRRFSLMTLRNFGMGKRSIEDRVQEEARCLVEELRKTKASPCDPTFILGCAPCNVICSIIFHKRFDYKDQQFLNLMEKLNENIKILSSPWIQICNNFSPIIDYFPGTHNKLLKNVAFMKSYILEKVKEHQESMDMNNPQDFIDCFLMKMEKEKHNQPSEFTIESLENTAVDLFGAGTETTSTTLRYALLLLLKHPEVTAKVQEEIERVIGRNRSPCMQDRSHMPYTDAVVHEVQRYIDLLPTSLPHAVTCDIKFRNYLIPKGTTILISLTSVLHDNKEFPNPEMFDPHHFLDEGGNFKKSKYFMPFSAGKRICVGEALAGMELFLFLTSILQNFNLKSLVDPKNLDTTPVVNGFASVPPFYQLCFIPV
Chain of Cytochrome P450 3A4 (P08684 whole entry): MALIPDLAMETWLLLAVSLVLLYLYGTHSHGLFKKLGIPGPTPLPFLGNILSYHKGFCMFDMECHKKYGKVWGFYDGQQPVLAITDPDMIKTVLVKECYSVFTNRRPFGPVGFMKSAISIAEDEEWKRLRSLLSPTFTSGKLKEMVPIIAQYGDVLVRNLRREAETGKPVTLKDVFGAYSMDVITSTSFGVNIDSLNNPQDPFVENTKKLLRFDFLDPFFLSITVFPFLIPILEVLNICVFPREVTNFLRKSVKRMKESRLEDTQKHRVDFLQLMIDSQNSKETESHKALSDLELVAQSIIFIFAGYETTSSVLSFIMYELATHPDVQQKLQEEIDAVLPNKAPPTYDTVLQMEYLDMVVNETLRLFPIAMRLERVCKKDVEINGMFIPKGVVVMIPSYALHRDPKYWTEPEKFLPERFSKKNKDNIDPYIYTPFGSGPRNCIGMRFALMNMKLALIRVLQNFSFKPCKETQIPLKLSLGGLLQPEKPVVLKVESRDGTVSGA

As a reminder, the IC50 is the concentration needed to halve the response being measured. By inhibition is commonly meant the change of the read-out against control, counted positive when it falls. For `COc1ccccc1Oc1c(NS(=O)(=O)c2ccc(C(F)(C(F)(F)F)C(F)(F)F)cc2)nc(-c2ncccn2)nc1OCCO`, the remaining at 0.5 h, 5 µM in data set [1] was found to be 99%. Besides, the Stability is given as 16.3% in data set [2], 100% in data set [3] and over 99% in data set [5]. The Retention_time in data set [4] stood at 5.6 min. The IC50 at 24 h in data set [6] is 159 µM. The Activity in data set [7] is 0%; in [8], -1%; in data set [9], -1%; in data set [10], 0%; in data set [11], -1%. In addition, the inhibition was 20% in [12], 16% in data set [13] and 8% in data set [14]. In addition, the IC50 in [15] turned out to be 0.0754 µM.
Take `COc1ccccc1Oc1c(NS(=O)(=O)c2ccc(C(OC)(C(F)(F)F)C(F)(F)F)cc2)nc(-c2ncccn2)nc1OCCO`: the remaining at 0.5 h, 5 µM in [1] turned out to be 73.9%. Besides, the Stability in data set [2] was 19.2%; in [3], 100%; in [5] it was over 99%. The Retention_time in data set [4] was 5.48 min. Moreover, in data set [6], the IC50 at 24 h turned out to be 153 µM. Further, the Activity in data set [7], in [8], in data set [9], in data set [10] and in data set [11] was 0% throughout. In addition, the inhibition in data set [12] turned out to be 13%; in data set [13], 5%; in data set [14], 11%. Moreover, in data set [15], the concentration for half-maximal inhibition (IC50) came out at 693 µM.
